Test results: ChEMBL document CHEMBL6134900 (J Med Chem, 2025)
Calls of active or inactive are those of the source. The calls are words filed in the database; no cut-off is given here.

Experiments:
NCI-H1693 = experiment: Inhibition of colony formation in human NCI-H1693 cells harboring SMARCA4 mutant incubated for 9 to 14 days by crystal violet staining based assay; assay type: functional, cell-based; details: for inhibition: dose 0.001-10 µM, time 9-14 day
Method in brief: (§1)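 Single cells, 0.5–2 × 10^3 per well in 6-well plates, in RPMI with 10% FBS. Grown 9–14 days in drug-containing medium, refreshed every fifth day. Fixed in 10% formalin, stained with 0.01% crystal violet. Total colony area quantified and expressed relative to DMSO. n = 3 biological replicates. IC50 ratio is wild-type over mutant.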

[1] = molecular target: T1, Protein cereblon/SWI/SNF-related matrix-associated actin-dependent regulator of chromatin subfamily A member 2 (Homo sapiens, UniProt P51531+Q96SW2); experiment: PROTAC activity at CRBN/SMARCA2 in human NCI-H2030 cells harboring mutated SMARCA4 assessed as induction of SMARCA2 degradation incubated for 48 hrs by immunoblot analysis; assay type: cell-based
Method in brief: (§2)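 SMARCA4-mutant H322, HCC515, H2030 and H2126 cells were treated as indicated. SMARCA2 was immunoblotted in RIPA lysates and quantified after normalisation to β-actin. Expression is given relative to DMSO-treated cells, and Dmax was derived by nonlinear regression.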
Target sequence in this assay (P51531 whole entry, looked up, change not shown): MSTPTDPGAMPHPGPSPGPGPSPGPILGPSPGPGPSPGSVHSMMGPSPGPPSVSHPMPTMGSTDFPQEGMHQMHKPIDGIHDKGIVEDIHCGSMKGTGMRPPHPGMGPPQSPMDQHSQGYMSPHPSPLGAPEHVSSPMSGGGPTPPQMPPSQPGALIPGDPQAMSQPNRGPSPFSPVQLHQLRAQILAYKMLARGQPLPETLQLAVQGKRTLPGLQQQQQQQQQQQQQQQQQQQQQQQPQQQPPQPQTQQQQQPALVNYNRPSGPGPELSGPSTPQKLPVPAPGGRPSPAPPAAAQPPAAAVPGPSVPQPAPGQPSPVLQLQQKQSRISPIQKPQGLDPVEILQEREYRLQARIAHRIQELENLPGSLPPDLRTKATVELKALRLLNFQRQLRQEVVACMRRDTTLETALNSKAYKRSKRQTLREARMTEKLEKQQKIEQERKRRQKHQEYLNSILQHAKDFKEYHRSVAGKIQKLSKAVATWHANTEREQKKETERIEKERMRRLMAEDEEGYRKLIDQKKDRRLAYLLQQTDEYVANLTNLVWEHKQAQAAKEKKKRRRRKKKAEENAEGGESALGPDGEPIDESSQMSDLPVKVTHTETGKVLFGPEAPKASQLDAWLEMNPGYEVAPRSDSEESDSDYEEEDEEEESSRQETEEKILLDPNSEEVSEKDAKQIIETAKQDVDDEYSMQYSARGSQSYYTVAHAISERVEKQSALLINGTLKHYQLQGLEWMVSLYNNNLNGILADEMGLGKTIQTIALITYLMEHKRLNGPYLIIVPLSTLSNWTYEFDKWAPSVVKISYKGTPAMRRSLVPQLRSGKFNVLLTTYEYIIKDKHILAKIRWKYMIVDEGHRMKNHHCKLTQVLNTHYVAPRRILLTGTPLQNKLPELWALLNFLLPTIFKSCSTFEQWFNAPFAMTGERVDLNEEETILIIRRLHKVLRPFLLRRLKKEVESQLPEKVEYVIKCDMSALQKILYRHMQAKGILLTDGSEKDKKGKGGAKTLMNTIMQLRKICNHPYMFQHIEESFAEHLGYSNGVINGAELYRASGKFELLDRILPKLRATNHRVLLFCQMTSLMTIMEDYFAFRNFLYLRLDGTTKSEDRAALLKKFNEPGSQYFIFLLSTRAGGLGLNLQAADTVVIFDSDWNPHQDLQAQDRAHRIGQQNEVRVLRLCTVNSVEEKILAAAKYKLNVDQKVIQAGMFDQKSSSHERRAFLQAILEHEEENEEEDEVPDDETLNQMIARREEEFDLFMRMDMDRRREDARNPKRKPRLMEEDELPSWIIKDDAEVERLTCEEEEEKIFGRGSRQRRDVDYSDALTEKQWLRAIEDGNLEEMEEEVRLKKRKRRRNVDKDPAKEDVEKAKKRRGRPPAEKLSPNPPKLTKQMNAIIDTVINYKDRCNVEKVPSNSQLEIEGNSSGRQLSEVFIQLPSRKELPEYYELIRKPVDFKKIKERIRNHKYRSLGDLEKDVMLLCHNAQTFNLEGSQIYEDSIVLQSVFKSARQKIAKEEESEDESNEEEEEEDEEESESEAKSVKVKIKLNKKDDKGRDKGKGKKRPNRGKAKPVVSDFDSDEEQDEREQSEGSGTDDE
Target sequence in this assay (Q96SW2 whole entry, looked up, change not shown): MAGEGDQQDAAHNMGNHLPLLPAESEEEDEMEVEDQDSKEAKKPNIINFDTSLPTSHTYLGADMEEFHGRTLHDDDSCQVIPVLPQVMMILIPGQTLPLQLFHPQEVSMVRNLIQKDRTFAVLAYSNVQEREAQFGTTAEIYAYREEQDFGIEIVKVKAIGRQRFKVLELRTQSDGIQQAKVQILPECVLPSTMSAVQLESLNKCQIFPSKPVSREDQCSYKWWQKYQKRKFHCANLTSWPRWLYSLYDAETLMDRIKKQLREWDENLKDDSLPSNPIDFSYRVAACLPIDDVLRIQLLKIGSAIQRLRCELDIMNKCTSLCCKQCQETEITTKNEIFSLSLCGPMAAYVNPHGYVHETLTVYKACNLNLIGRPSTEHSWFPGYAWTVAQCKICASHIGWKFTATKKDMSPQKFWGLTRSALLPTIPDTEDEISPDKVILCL

NCI-H1568 = experiment: (§3) Inhibition of colony formation in human NCI-H1568 cells harboring SMARCA4 mutant incubated for 9 to 14 days by crystal violet staining based assay; assay type: functional, cell-based; details: dose 0.001-10 µM, time 9-14 day; method in brief: as §1
[2] = as §3; assay type: functional, cell-based; method in brief: as §1
[3] = AUC (0 to infinity) in male CD-1 (ICR) mouse at 25 mg/kg, ip measured up to 24 hrs by LC-MS/MS analysis; assay type: ADME, organism-based; details: in vivo
Method in brief: (§4)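 Single 25 mg/kg dose. IP vehicle was 5% DMSO/5% solutol/90% water at 1.25 mg/mL, final pH 4.39, clear solution. Oral vehicle was 0.5% methylcellulose/0.2% Tween 80 in water, opaque suspension. Plasma sampled at 0.25, 0.5, 1, 2, 4, 8 and 24 h. Plasma protein-precipitated with internal standard in acetonitrile, then LC-MS/MS. n = 3 mice per time point, mean.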

[4] = molecular target: T2, Protein cereblon/SWI/SNF-related matrix-associated actin-dependent regulator of chromatin subfamily A member 4 (Homo sapiens, UniProt P51532+Q96SW2); experiment: PROTAC activity at CRBN/SMARCA4 in human NCI-H1792 cells harboring wild type SMARCA4 assessed as induction of SMARCA4 degradation incubated for 48 hrs by immunoblot analysis; assay type: cell-based
Method in brief: (§5)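 H1792 (SMARCA4-WT) cells in RPMI with 10% FBS were treated with 1 nM–10 μM for 24 or 48 h. Cells were lysed in RIPA and immunoblotted for SMARCA2, SMARCA4 and β-actin. Bands were quantified and normalised to β-actin, with DMSO set at 100%. DC50 and Dmax were derived by nonlinear regression. n = 3 biological replicates.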

[5] = molecular target: T1, Protein cereblon/SWI/SNF-related matrix-associated actin-dependent regulator of chromatin subfamily A member 2; experiment: PROTAC activity at CRBN/SMARCA2 in human NCI-H1792 cells harboring wild type SMARCA4 assessed as induction of SMARCA2 degradation incubated up to 96 hrs by immunoblot analysis; assay type: cell-based
[6] = (§6) Inhibition of colony formation in human NCI-H2122 cells harboring wild type SMARCA4 incubated for 9 to 14 days by crystal violet staining based assay; assay type: functional, cell-based; method in brief: as §1
NCI-H2122 = experiment: as §6; assay type: functional, cell-based; details: dose 0.001-10 µM, time 9-14 day; method in brief: as §1
HCC44 = experiment: (§7) Inhibition of colony formation in human HCC44 cells harboring wild type SMARCA4 incubated for 9 to 14 days by crystal violet staining based assay; assay type: functional, cell-based; details: dose 0.001-10 µM, time 9-14 day; method in brief: as §1
[7] = as §7; assay type: functional, cell-based; method in brief: as §1
[8] = molecular target: T1, Protein cereblon/SWI/SNF-related matrix-associated actin-dependent regulator of chromatin subfamily A member 2; experiment: PROTAC activity at CRBN/SMARCA2 in human HCC515 cells harboring mutated SMARCA4 assessed as induction of SMARCA2 degradation incubated for 48 hrs by immunoblot analysis; assay type: cell-based; method in brief: as §2
Target sequence in this assay (P51531 whole entry, looked up, change not shown): as the sequence (P51531 whole entry, looked up, change not shown) above
Target sequence in this assay (Q96SW2 whole entry, looked up, change not shown): as the sequence (Q96SW2 whole entry, looked up, change not shown) above

[9] = AUC (0 to last) in male CD-1 (ICR) mouse at 25 mg/kg, po measured up to 24 hrs by LC-MS/MS analysis; assay type: ADME, organism-based; details: in vivo; method in brief: as §4
[10] = molecular target: T1, Protein cereblon/SWI/SNF-related matrix-associated actin-dependent regulator of chromatin subfamily A member 2; experiment: PROTAC activity at CRBN/SMARCA2 in human H322 cells harboring mutated SMARCA4 assessed as induction of SMARCA2 degradation incubated for 48 hrs by immunoblot analysis; assay type: cell-based; method in brief: as §2
Target sequence in this assay (P51531 whole entry, looked up, change not shown): as the sequence (P51531 whole entry, looked up, change not shown) above
Target sequence in this assay (Q96SW2 whole entry, looked up, change not shown): as the sequence (Q96SW2 whole entry, looked up, change not shown) above

[11] = Cmax in male CD-1 (ICR) mouse at 25 mg/kg, ip measured up to 24 hrs by LC-MS/MS analysis; assay type: ADME, organism-based; details: in vivo; method in brief: as §4
[12] = Metabolic stability in human liver microsomes assessed as compound remaining by measuring fold change in absence of NADPH measured after 60 mins by LC-MS/MS analysis; assay type: ADME, Microsome; details: 1 h
Method in brief: (§8)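 Microsomes at 0.5 mg protein/mL preincubated with compound for 10 min at 37 °C. The NCF60 control received 100 mM potassium phosphate buffer in place of the NADPH regenerating system and was incubated 1 h at 37 °C. Quenched with cold acetonitrile containing tolbutamide and labetalol internal standards, centrifuged, supernatant analyzed by LC-MS/MS. Fraction remaining reported.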

[13] = molecular target: T1, Protein cereblon/SWI/SNF-related matrix-associated actin-dependent regulator of chromatin subfamily A member 2; experiment: PROTAC activity at CRBN/SMARCA2 in human NCI-H2126 cells harboring mutated SMARCA4 assessed as induction of SMARCA2 degradation incubated for 48 hrs by immunoblot analysis; assay type: cell-based; method in brief: as §2
Target sequence in this assay (P51531 whole entry, looked up, change not shown): as the sequence (P51531 whole entry, looked up, change not shown) above
Target sequence in this assay (Q96SW2 whole entry, looked up, change not shown): as the sequence (Q96SW2 whole entry, looked up, change not shown) above

[14] = molecular target: T1, Protein cereblon/SWI/SNF-related matrix-associated actin-dependent regulator of chromatin subfamily A member 2; experiment: PROTAC activity at CRBN/SMARCA2 in human NCI-H1792 cells harboring wild type SMARCA4 assessed as induction of SMARCA2 degradation incubated for 24 hrs by immunoblot analysis; assay type: cell-based; method in brief: as §5
Target sequence in this assay (P51531 whole entry): as the sequence (P51531 whole entry, looked up, change not shown) above
Target sequence in this assay (Q96SW2 whole entry): as the sequence (Q96SW2 whole entry, looked up, change not shown) above

[15] = Metabolic stability in mouse liver microsomes assessed as compound remaining by measuring fold change in absence of NADPH measured after 60 mins by LC-MS/MS analysis; assay type: ADME, Microsome; details: 1 h; method in brief: as §8
[16] = Half life in male CD-1 (ICR) mouse at 25 mg/kg, ip measured up to 24 hrs by LC-MS/MS analysis; assay type: ADME, organism-based; details: in vivo; method in brief: as §4
[17] = molecular target: T2, Protein cereblon/SWI/SNF-related matrix-associated actin-dependent regulator of chromatin subfamily A member 4; experiment: PROTAC activity at CRBN/SMARCA4 in human NCI-H1792 cells harboring wild type SMARCA4 assessed as induction of SMARCA4 degradation incubated for 24 hrs by immunoblot analysis; assay type: cell-based; method in brief: as §5
[18] = Cmax in male CD-1 (ICR) mouse at 25 mg/kg, po measured up to 24 hrs by LC-MS/MS analysis; assay type: ADME, organism-based; details: in vivo; method in brief: as §4
[19] = AUC (0 to last) in male CD-1 (ICR) mouse at 25 mg/kg, ip measured up to 24 hrs by LC-MS/MS analysis; assay type: ADME, organism-based; details: in vivo; method in brief: as §4
[20] = molecular target: T1, Protein cereblon/SWI/SNF-related matrix-associated actin-dependent regulator of chromatin subfamily A member 2; experiment: PROTAC activity at CRBN/SMARCA2 in human NCI-H1792 cells harboring wild type SMARCA4 assessed as induction of SMARCA2 degradation incubated for 48 hrs by immunoblot analysis; assay type: cell-based; method in brief: as §5
Target sequence in this assay (P51531 whole entry): as the sequence (P51531 whole entry, looked up, change not shown) above
Target sequence in this assay (Q96SW2 whole entry): as the sequence (Q96SW2 whole entry, looked up, change not shown) above

[21] = In vivo PROTAC activity at CRBN/SMARCA2 in female athymic nude mouse xenografted with human NCI-H2030 cells harboring SMARCA4 mutant assessed as SMARCA2 degradation at 5 mg/kg, po administered once daily via gavage for 17 days by Western blotting analysis relative to control; assay type: functional; details: time 17 day
Method in brief: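 H2030 cells (10 × 10^6, PBS/Matrigel 1:1) implanted subcutaneously in the flank of female nude mice. Randomised below 200 mm3. 5 mg/kg or vehicle given by oral gavage once daily for 17 days in 10% DMSO/40% PEG300/1% Tween-80/49% saline. Tumours collected 24 h after dosing. SMARCA2 measured by Western blot against β-actin, relative to vehicle.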

T2 sequence (P51532 whole entry): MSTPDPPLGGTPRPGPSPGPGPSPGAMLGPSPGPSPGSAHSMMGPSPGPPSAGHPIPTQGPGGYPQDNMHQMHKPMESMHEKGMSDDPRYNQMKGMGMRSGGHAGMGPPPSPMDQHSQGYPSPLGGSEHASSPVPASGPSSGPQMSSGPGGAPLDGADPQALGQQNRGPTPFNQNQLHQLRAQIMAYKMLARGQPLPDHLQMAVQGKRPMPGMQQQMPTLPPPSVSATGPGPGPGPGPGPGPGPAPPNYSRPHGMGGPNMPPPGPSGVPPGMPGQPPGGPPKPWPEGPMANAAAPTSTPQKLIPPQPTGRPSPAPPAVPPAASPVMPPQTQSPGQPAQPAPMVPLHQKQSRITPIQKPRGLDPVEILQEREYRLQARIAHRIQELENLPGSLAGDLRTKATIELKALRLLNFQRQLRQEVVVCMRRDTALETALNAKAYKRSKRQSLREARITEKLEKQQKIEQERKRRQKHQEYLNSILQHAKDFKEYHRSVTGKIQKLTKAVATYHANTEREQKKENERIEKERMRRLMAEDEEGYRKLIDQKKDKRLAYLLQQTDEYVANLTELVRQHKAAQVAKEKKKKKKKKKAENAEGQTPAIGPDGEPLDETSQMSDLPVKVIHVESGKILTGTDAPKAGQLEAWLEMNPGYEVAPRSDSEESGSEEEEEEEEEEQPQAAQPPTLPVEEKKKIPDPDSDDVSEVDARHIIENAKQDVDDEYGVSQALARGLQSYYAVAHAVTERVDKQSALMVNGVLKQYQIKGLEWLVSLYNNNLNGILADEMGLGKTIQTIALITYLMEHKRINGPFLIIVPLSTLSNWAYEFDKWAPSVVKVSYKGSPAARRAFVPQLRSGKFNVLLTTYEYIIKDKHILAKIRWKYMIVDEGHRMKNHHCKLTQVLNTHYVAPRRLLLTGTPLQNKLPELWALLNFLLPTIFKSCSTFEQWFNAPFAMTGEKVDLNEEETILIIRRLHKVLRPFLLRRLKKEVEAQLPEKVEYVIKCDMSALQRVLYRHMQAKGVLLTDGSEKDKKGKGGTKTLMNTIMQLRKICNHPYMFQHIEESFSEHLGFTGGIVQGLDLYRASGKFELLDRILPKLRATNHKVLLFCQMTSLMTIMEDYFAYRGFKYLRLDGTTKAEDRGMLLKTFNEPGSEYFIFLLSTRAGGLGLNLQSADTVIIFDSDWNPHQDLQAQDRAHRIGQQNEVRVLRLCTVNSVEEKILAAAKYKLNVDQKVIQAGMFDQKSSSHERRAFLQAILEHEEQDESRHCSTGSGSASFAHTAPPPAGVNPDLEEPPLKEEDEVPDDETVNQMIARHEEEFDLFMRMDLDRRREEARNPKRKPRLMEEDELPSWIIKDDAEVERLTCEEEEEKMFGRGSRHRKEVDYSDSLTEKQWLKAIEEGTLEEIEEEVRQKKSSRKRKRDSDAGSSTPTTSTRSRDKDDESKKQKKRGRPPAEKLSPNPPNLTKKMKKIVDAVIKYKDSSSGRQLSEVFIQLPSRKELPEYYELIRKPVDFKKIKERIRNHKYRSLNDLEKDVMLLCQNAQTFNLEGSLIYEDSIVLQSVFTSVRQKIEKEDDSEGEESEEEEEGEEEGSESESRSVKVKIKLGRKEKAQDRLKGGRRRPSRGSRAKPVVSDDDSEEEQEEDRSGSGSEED
T2 sequence (Q96SW2 whole entry): as the sequence (Q96SW2 whole entry, looked up, change not shown) above

| Structure (SMILES) | IC50 (NCI-H1693) [nM] | inhibition (NCI-H1693) | DC50 [1] [nM] | inhibition (NCI-H1568) | IC50 [2] [nM] | AUC [3] [ng·h/mL] | DC50 [4] [nM] | Activity [5] | inhibition (NCI-H2122) | inhibition (HCC44) | IC50 [7] [nM] | DC50 [8] [nM] | AUClast [9] [ng·h/mL] | DC50 [10] [nM] | Cmax [11] [ng/mL] | fold change (FC) [12] | DC50 [13] [nM] | DC50 [14] [nM] | fold change (FC) [15] | t1/2 [16] [h] | also measured |
| --- | --- | --- | --- | --- | --- | --- | --- | --- | --- | --- | --- | --- | --- | --- | --- | --- | --- | --- | --- | --- | --- |
| Nc1nnc(-c2ccccc2O)cc1N1CCN(Cc2ccc(N3CCC(CN4CCN(c5ccc6c(c5)C(=O)N(C5CCC(=O)NC5=O)C6=O)CC4)CC3)c(F)c2)CC1 (stereo unspecified) | 78 | Dose-dependent-effect | 12.7 | Dose-dependent-effect | 78 | 68813 | 381 | Active | Dose-dependent-effect | Dose-dependent-effect | 10000 | 10.6 | 12079.3 | 6.4 | 1756.3 | 0.33 | 1.2 | 69 | 0.935 | 44.8 | IC50 ([6]; dose 0.001-10 µM, time 9-14 day): 10000 nM; DC50 [17]: 135 nM; Cmax [18]: 649.3 ng/mL; AUClast [19]: 23213.7 ng·h/mL; DC50 [20]: 60 nM |
| Nc1nnc(-c2ccccc2O)cc1N1CCN(Cc2ccc(N3CCN(CCOc4cccc5c4C(=O)N(C4CCC(=O)NC4=O)C5=O)CC3)c(F)c2)CC1 (stereo unspecified) | 11 | Dose-dependent-effect | 10.3 | Dose-dependent-effect | 11 | 27108.3 | 149 | Active; More Potent And Fastest Degradation Observed | Dose-dependent-effect | Dose-dependent-effect | 9100 | 1.2 | 4743 | 1 | 2039.7 | 0.501 | 1.6 | 8.1 | 0.368 | 13 | IC50 ([6]; Homo sapiens, NCI-H2122, read-out: IC50): 9100 nM; Activity [21]: 40%; DC50 [17]: 19 nM; Cmax [18]: 587 ng/mL; AUClast [19]: 19365.3 ng·h/mL; DC50 [20]: 16 nM |
